Experimental data taken from ChEMBL document CHEMBL2417356, “Identification of 2,3-disubstituted pyridines as potent, orally active PDE4 inhibitors” (Bioorg Med Chem, 2013).
The source made the active and inactive calls. The calls are words filed in the database; no cut-off is given here.

Legend:
Cavia porcellus [1] = species on record: Cavia porcellus; assay: Inhibition of Hartley guinea pig eosinophil PDE4 assessed as cAMP hydrolysis at 100 nM by two-step radioisotope method relative to control
Cavia porcellus [2] = species on record: Cavia porcellus; assay: (§1) Inhibition of Hartley guinea pig eosinophil PDE4 assessed as cAMP hydrolysis by two-step radioisotope method
Method in brief: (§2)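 PDE4 purified from eosinophils of male Hartley guinea pigs (~500 g) given 5 mg polymyxin B. Activity measured by a modified two-step radioisotope method with [3H]cAMP substrate, quantifying hydrolyzed cAMP. IC50 taken as the concentration giving 50% inhibition of hydrolysis, from concentration–response curves. Three experiments per agent.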

[3] = as §1; design: species or system Cavia porcellus; method in brief: as §2
Cavia porcellus [4] = assay: Bronchodilatory activity in ovalbumin-treated guinea pig at 10 mg/kg, po administered 1 hr prior to ovalbumin challenge relative to vehicle-treated control; type: functional
Method in brief: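 Male guinea pigs OVA-sensitized at 3 weeks old, studied 6 weeks later. Anesthetized, tracheally cannulated and ventilated with room air at 60 strokes/min. Air-overflow measured by the Konzett-Rössler method. Bronchospasm induced by i.v. OVA via hind-paw vein. Peak response taken within 10 min of challenge as % of theoretical maximum. Oral dosing 1 h before challenge; % inhibition against vehicle.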

Mus musculus = assay: Antiinflammatory activity in mouse assessed as inhibition ovalbumin-induced eosinophil infiltration into lung at 10 mg/kg, po administered 30 mins prior to ovalbumin challenge followed by once per day compound administration measured after 2 days relative to vehicle-treated control; type: functional
Method in brief: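 Male mice, 5 weeks old, OVA-sensitized. Dosed orally 30 min before intranasal OVA challenge and once daily for the next 2 days. Challenge given 7 days after the last sensitizing OVA injection, under anaesthesia. Bronchoalveolar lavage under pentobarbital 3 days post-challenge. BALF diluted 10-fold in Turk's solution and living infiltrated cells counted. % inhibition calculated against vehicle group.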

inhibition (Cavia porcellus [1]) [%] | IC50 [3] [nM] | Compound | also measured
5 | – | Brc1cccc(Sc2ncccc2OCCCCc2cccnc2)c1 | –
– | – | O=C(c1cccc(Br)c1)c1ccccn1 | inhibition (Cavia porcellus [2]): inactive
56 | – | Brc1cccc(Sc2ncccc2OCCc2ccncc2)c1 | –
69 | – | Brc1cccc(Sc2ncccc2OCCCc2cccnc2)c1 | –
10 | – | Brc1cccc(Sc2ncccc2OCCCc2ccccn2)c1 | –
– | 104 | N#CCCCOc1cccnc1Sc1cccc(Br)c1 | –
60 | – | Brc1cccc(Sc2ncccc2OCCc2cccnc2)c1 | –
80 | 34 | Brc1cccc(Sc2ncccc2OCCCc2ccncc2)c1 | Activity (Cavia porcellus [4]): 77%; inhibition in vivo at 10 mg/kg (Mus musculus): 50%
– | 54 | COc1ccc(C2CNC(=O)C2)cc1OC1CCCC1 (centres undefined) [ROLIPRAM] | inhibition in vivo at 10 mg/kg (Mus musculus): 39%
3 | – | Brc1cccc(Sc2ncccc2OCCCCc2ccncc2)c1 | –
